Data on three compounds can be found in ChEMBL document CHEMBL1926556, “Synthesis and biological activities of 2-[(heteroaryl)methyl]imidazolines” (Bioorg Med Chem, 2012).

One test concerns the target Nischarin (Rattus norvegicus, UniProt Q4G017). As to the kind of experiment: Displacement of [3H]clonidine from imidazoline I1 receptor in Sprague-Dawley rat kidney membranes after 45 mins by scintillation counting. It counts as cell membranes, Membrane. The procedure, abridged: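 Crude P2 membranes from male Sprague–Dawley rat kidney, 0.2–0.5 mg protein. […] Specific binding defined by 10 µM rilmenidine. 11 concentrations from 0.01 to 100 µM, 50 mM Tris-HCl pH 7.4, 45 min at RT. Filtration and scintillation counting; IC50.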

Test [1] has as its target T1, Adrenergic receptor alpha-2 (Rattus norvegicus, UniProt P22086+P19328+P22909).
T1 sequence (P22086 whole entry): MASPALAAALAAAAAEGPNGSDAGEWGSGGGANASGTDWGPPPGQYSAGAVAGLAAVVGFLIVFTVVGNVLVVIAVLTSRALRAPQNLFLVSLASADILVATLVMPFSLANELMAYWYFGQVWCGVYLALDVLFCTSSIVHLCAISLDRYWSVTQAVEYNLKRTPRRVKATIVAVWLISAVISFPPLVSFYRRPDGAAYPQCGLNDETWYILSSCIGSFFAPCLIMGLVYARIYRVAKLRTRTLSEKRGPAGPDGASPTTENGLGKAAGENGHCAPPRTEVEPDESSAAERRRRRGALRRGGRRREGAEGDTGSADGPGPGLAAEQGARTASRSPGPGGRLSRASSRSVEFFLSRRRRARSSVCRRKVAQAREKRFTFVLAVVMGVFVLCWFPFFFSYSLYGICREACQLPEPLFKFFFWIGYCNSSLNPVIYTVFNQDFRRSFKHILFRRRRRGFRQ
T1 sequence (P19328 whole entry): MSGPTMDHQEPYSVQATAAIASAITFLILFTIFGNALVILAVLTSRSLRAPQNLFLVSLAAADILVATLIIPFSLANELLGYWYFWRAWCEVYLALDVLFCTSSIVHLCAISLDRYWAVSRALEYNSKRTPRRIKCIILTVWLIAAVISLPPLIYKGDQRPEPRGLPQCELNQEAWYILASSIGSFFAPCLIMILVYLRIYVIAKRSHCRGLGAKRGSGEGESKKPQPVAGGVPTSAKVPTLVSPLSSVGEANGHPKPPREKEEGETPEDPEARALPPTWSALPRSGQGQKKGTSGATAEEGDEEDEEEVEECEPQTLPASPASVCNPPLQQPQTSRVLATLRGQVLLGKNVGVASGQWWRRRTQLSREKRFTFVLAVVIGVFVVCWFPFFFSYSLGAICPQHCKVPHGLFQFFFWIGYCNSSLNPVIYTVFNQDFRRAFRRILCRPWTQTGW
T1 sequence (P22909 whole entry): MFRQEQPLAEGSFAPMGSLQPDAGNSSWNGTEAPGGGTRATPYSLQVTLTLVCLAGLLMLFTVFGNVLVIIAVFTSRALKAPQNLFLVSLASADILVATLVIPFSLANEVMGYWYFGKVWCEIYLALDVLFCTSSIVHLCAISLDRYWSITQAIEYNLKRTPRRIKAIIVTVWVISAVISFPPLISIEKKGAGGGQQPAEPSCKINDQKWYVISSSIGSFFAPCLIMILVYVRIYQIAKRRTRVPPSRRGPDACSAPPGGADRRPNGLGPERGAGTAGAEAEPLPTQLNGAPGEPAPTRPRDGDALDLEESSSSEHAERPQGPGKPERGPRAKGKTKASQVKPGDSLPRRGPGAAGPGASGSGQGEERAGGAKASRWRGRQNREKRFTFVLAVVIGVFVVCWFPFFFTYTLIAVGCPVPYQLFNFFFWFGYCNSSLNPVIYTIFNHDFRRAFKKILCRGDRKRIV
The test is described as follows: Displacement of […] from adrenoceptor alpha2 in Sprague-Dawley rat brain membranes after 45 mins by scintillation counting. The test is classed as cell membranes, Membrane. The gist of the method: (§1)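 Crude P2 membranes from male Sprague–Dawley rat brain (250–280 g), 0.2–0.3 mg protein. Radioligand 1 nM: [3H]2BFI for I2, [3H]prazosin for α1, [3H]RX821002 for α2. Non-specific binding defined by 10 µM BU224 (I2), 10 µM phenylephrine (α1) or 10 µM rauwolscine (α2). 11 concentrations from 0.01 nM to 100 µM, triplicate, 45 min at RT. Filtration and scintillation counting; Ki by Cheng–Prusoff.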

Test [2] is described as follows: Displacement of [3H]BFI from imidazoline I2 receptor in Sprague-Dawley rat brain membranes after 45 mins by scintillation counting. The test is classed as cell membranes, Membrane. The gist of the method:
as §1

In test [3] the target is T2, Alpha-2A adrenergic receptor (Homo sapiens) (UniProt P08913).
T2 sequence (whole entry): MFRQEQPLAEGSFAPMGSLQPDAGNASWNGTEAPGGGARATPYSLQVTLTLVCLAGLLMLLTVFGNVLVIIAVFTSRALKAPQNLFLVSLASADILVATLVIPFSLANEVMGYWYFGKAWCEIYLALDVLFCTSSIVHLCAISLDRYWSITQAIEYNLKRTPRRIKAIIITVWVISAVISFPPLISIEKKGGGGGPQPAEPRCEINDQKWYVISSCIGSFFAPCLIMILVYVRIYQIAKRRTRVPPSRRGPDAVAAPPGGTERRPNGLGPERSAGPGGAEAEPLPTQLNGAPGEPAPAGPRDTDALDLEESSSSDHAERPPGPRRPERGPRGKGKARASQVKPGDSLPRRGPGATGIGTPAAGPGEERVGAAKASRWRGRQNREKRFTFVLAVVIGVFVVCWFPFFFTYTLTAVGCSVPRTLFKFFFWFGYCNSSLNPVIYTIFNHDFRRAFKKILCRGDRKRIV
As to the kind of experiment: Agonist activity at human adrenoceptor alpha2A expressed in CHOK1 cells assessed as stimulation of agonist-induced [35S]GTPgammaS binding by scintillation counting assay relative to noradrenaline. The settings on record: CHO-K1. The test is classed as functional, cell-based. The procedure, abridged: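 Membranes from CHO-K1 cells stably expressing human α2A-adrenoceptor; 5 µg protein incubated with serial dilutions of agonist and 0.1 nM [35S]GTPγS in Tris buffer pH 7.4 with 1 µM GDP, MgCl2, NaCl, 30 min at RT. Filtered and counted by scintillation. EC50 and intrinsic activity relative to noradrenaline; means from 3 independent experiments.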

Chain of Nischarin (Q4G017 whole entry): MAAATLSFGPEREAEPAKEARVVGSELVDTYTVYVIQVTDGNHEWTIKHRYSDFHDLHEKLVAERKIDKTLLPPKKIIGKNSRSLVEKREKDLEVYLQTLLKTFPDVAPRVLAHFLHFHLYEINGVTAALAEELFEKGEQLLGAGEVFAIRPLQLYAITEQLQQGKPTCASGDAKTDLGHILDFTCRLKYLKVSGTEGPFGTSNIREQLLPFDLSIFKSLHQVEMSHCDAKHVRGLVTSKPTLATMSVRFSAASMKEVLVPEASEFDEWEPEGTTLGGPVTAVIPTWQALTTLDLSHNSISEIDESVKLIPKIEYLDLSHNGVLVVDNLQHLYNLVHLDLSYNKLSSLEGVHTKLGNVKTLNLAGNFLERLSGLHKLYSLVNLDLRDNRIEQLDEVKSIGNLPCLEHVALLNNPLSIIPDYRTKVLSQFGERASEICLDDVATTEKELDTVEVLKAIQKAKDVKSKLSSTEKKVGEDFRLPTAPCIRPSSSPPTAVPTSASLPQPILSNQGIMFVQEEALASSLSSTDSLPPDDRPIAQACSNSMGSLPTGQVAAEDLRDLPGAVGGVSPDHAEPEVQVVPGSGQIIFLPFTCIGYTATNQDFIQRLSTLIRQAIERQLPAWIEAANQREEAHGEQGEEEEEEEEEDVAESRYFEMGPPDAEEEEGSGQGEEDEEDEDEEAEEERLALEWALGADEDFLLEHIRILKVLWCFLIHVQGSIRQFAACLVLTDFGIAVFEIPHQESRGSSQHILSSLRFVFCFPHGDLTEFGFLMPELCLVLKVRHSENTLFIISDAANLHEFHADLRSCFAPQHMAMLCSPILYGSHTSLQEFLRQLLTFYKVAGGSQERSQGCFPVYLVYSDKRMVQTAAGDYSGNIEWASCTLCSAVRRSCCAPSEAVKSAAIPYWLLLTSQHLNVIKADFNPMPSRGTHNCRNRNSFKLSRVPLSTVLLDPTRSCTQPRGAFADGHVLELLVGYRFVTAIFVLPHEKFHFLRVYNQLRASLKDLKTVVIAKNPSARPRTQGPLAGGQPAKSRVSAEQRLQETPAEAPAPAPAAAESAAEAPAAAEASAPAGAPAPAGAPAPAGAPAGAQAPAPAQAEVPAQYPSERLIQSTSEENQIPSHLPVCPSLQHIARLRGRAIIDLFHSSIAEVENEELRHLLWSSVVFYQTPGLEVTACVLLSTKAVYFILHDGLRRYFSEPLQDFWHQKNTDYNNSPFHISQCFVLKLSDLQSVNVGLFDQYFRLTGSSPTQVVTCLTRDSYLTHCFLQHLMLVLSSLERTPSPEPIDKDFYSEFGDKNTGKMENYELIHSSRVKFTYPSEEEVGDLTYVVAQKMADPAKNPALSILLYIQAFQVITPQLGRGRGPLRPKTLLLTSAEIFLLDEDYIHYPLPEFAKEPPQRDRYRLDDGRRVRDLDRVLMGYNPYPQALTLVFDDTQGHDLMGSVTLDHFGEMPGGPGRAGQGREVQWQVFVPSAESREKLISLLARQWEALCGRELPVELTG

Compound `Cl.c1ccc2c(c1)cnn2CC1=NCCN1` showed a half-maximal inhibitory concentration (IC50) on Nischarin of 19.4 µM. Further, the results for the Ki in test [1] and in test [2] were 0.0185 µM and 42.2 µM, respectively. Besides, the Emax in test [3] turned out to be 6.3%.
As for `Cc1cccc2cnn(CC3=NCCN3)c12.Cl`, the IC50 on Nischarin was 96.4 µM. For the same compound, the values for the inhibition constant (Ki) in test [1] and in test [2] were 0.607 µM and 6.84 µM, respectively. For the same compound, the maximum response (Emax) in test [3] was determined as 6.3%.
In turn, `Cl.Clc1cccc2cnn(CC3=NCCN3)c12` yielded an IC50 on Nischarin of 0.856 µM. For the same compound, the results for the inhibition constant (Ki) in test [1] and in test [2] were 0.0064 µM and 0.554 µM, respectively. In addition, in test [3], the Emax came out at 7.4%.
